Published values from different studies.

NC(=O)N1c2ccccc2C=Cc2ccccc21 — half-life (metabolic stability; human, liver microsomes; 1 µM): > 3 h
CCN1CCN(Cc2ccc(NC(=O)c3ccc(C)c(NC(=O)c4cncc(-c5cccs5)c4)c3)cc2C(F)(F)F)CC1 — MRT (mouse, plasma; intraperitoneal, 15 mg/kg, single dose): 3.09 h
CCOc1ccc(N(C)S(=O)(=O)c2cc(Cl)sc2C(=O)Nc2cc(Cl)cc(C(=O)O)c2)cc1OC — MRT(0-inf) (male C57BL/6 mouse, plasma; intraperitoneal, 10 mg/kg): 0.781 h
C=CS(=O)(=O)c1ccc(Nc2nc(OCC3CCCCC3)c3nc[nH]c3n2)cc1 — MRT(0-t) (male BALB/c mouse, plasma; intravenous, 20 mg/kg, single dose): 0.71 h
O=[N+]([O-])c1ccc(-c2ccc(O)cc2)c2cccnc12 — MRT(0-inf) (male CD-1 mouse, plasma; intravenous, 1 mg/kg): 0.11 h
CCC(CC)COC(=O)[C@H](C)N[P@](=O)(OC[C@@H]1C[C@@H](O)[C@H](n2cnc3c(N)ncnc32)O1)Oc1ccccc1 — half-life (metabolic stability; human, liver microsomes; 1 µM): 0.0137 h
CCOC(=O)c1cc(Cl)cc(NC(=O)c2sc(Cl)cc2S(=O)(=O)N(C)c2ccc(OCC)c(OC)c2)c1 — MRT(0-inf) (male C57BL/6 mouse, brain; intraperitoneal, 10 mg/kg): 3.28 h
CC(=O)O[C@@]12CO[C@@H]1C[C@H](O)[C@@]1(C)C(=O)[C@H](O)C3=C(C)[C@@H](OC(=O)[C@H](O)[C@@H](NC(=O)OC(C)(C)C)c4ccccc4)C[C@@](O)([C@@H](OC(=O)c4ccccc4)[C@H]21)C3(C)C — MRT (male Kunming mouse, liver; oral, 20 mg/kg): 5.7 h
COc1cc(C(=O)OCCCN2CCCN(CCCOC(=O)c3cc(OC)c(OC)c(OC)c3)CC2)cc(OC)c1OC — MRT(0-inf) (male CD-1 mouse, brain; subcutaneous): 1.72 h
CSc1nccc(C(=O)N[C@@H](CCC(=O)O)C(=O)N[C@@H](Cc2ccc3ccccc3c2)C(=O)N[C@@H](CC(C)C)C(=O)NC2CC2c2ccccc2)n1 (stereo partly shown) — half-life (metabolic stability; human, plasma): 36.9 h
